Measurements taken from PubChem BioAssay AID623885 (Vanderbilt Specialized Chemistry Center, 2012).
The source made the active and inactive calls.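 Rule for the calls: active = mean half-maximal effective concentration under 30 µM; inactive = the rest.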

Each compound was assayed against Metabotropic glutamate receptor 3 (Rattus norvegicus) (UniProt P31422) (assay: inhibition of glutamate response at mGlu3 – thallium flux, HEK/GIRK cells, rat, dose response (AID 623885)). Settings: HEK293 GIRK rat mGlu3, thallium flux fluorescence; at 30 µM (top of the series).
Metabotropic glutamate receptor 3 (Rattus norvegicus), sequence (P31422 whole entry, looked up): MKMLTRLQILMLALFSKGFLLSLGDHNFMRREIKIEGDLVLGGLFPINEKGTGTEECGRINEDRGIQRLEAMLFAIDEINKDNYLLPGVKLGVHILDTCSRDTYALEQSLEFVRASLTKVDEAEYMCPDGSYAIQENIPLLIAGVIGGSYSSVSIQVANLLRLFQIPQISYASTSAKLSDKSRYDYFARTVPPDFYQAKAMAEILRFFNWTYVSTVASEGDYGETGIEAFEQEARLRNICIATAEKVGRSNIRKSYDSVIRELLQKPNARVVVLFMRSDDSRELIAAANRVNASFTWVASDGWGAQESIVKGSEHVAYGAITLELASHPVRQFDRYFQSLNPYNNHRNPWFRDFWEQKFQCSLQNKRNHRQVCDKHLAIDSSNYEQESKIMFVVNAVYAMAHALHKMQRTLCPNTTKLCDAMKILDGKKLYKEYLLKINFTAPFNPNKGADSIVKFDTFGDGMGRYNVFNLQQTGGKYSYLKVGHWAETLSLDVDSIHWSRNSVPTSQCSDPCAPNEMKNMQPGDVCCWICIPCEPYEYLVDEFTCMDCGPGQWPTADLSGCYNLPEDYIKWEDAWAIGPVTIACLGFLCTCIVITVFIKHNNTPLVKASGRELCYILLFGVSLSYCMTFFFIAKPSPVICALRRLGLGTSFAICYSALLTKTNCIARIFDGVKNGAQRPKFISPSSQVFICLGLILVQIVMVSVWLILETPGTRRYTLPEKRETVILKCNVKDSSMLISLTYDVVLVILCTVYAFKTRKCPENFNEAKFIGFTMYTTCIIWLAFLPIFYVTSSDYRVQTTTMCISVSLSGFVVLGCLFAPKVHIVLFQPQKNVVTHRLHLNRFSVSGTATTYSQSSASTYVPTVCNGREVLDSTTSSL
Method in brief: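 Material: HEK cells stably co-expressing GIRK channels, M4 muscarinic receptor, rat mGlu3. Probe or stimulus: thallium-containing buffer with or without agonist. Timing: dye loading 1 h room temperature, compounds ~2.5 min. Signal: thallium influx through GIRK, FluoZin-2 AM fluorescence. Read-out: baseline-normalized fluorescence slope 5–15 s post thallium/agonist, four-parameter logistic fit.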
With COc1ccc(C#Cc2ccc(C(=O)N[C@H](C)C(C)C)cc2)cc1 the “percent of glutamate max response” value was “inactive”.
COc1ccc(C#Cc2ccc(C(=O)N3CCC(O)CC3)cc2)cc1 was tested, and the percent of glutamate max response was 7.43.
COc1ccc(C#Cc2ccc(C(=O)NC(C)(C)CO)cc2)cc1 showed a percent of glutamate max response of 162.
Work on COc1ccc(C#Cc2ccc(C(=O)N3CCC(O)(c4ccc(Cl)c(C(F)(F)F)c4)CC3)cc2)cc1 yielded a percent of glutamate max response of 117.
COc1ccc(C#Cc2ccc(C(=O)N3CCCCC3CO)cc2)cc1 (stereo unspecified) gave a percent of glutamate max response of 55.9.
In the case of CCOC(=O)C#Cc1ccc(C(=O)N2CCC(O)CC2)cc1, the “percent of glutamate max response” value is reported as “inactive”.
COc1ccc(C#Cc2ccc(C(=O)NCCC3=CCCCC3)cc2)cc1 was tested, and the “percent of glutamate max response” value was “inactive”.
For O=C(c1ccc(C#Cc2ccc(Cl)cc2)cc1)N1CCC(O)CC1, the percent of glutamate max response was 51.6.
For CC(O)(C#Cc1ccc(C(=O)N2CCC(O)CC2)cc1)c1cccc(F)c1 (stereo unspecified), the “percent of glutamate max response” value was “inactive”.
COc1ccc(C#Cc2ccc(C(=O)N3CCCC3)cc2)cc1 gave a percent of glutamate max response of 35.3.
O=Cc1ccc(C#Cc2ccc(C(=O)N3CCC(O)CC3)cc2)cc1 showed a percent of glutamate max response of 21.8.
In the case of CCN(CC)CC#Cc1ccc(C(=O)N2CCC(O)CC2)cc1, the “percent of glutamate max response” value is reported as “inactive”.
With COc1ccc(C#Cc2ccc(C(=O)NCCCO)cc2)cc1 the “percent of glutamate max response” value was “inactive”.
With COc1ccc(C#Cc2ccc(C(=O)N3C[C@H]4C[C@@H]3CN4C(=O)OC(C)(C)C)cc2)cc1 the “percent of glutamate max response” value was “inactive”.
In the case of COc1ccc(C#Cc2ccc(C(=O)NCCC(C)(C)C)cc2)cc1, the “percent of glutamate max response” value is reported as “inactive”.
For O=C(c1ccc(C#CC2CCCCC2)cc1)N1CCC(O)CC1, the percent of glutamate max response was 37.
CC(C)(C)C#Cc1ccc(C(=O)N2CCC(O)CC2)cc1 was tested, and the “percent of glutamate max response” value was “inactive”.
In the case of CC(C)(O)C#Cc1ccc(C(=O)N2CCC(O)CC2)cc1, the “percent of glutamate max response” value is reported as “inactive”.
In the case of COc1ccc(C#Cc2ccc(C(=O)N[C@H]3CCCCNC3=O)cc2)cc1, the “percent of glutamate max response” value is reported as “inactive”.
For Cn1ccnc1C#Cc1ccc(C(=O)N2CCC(O)CC2)cc1, the “percent of glutamate max response” value was “inactive”.
In the case of COCC(C)NC(=O)c1ccc(C#Cc2ccc(OC)cc2)cc1 (stereo unspecified), the “percent of glutamate max response” value is reported as “inactive”.
